TLR9-MyD88 block – blocks human TLR9 binding to MyD88; Q9NR96+Q99836; AID 504734; inhibition, % at 4.98 µM; CHO BLA complementation TLR9-MyD88, CCF4 FRET ratio; 340,000 compounds, 0.21% hits;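 active = inhibition above the mean over all tested compounds plus 3 SD, cut at about 21% in these data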
MC4R ag barr – activates human MC4R beta-arrestin recruitment; P32245; U2OS MC4R beta-arrestin complementation, luminescence; percent of melanotan II response, DMSO zero; activation, % at 8.9 µM; 360,000 compounds, 0.98% hits;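 active = activation above a per-plate cutoff, the mean activation of sample wells on that plate plus 3 SD, cut at about 8% in these data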
NOD2-RIPK2 inh – blocks binding of human NOD2 to RIPK2. inhibition, % at 4.98 µM. AID 624267. 360,000 compounds, 0.38% hits. O43353. CHO BLA complementation NOD2-RIPK2, CCF4 ratio; in the data active = inhibition above about 21%
Target sequence (O43353 whole entry, looked up): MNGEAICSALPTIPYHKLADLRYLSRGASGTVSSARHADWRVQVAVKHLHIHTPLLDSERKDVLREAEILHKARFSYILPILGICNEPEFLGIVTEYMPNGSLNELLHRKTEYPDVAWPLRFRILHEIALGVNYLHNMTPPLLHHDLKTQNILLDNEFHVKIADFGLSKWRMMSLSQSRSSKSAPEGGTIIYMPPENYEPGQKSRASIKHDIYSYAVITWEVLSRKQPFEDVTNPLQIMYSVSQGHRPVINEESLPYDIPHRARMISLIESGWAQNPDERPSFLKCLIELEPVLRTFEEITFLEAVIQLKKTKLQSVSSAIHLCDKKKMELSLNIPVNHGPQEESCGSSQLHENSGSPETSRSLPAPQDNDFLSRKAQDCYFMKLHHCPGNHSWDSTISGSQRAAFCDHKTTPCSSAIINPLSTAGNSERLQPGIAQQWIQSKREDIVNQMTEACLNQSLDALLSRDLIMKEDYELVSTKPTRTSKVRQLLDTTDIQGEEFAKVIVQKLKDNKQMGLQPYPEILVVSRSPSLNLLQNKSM
TLR4-MyD88 BLA – inhibitors of human TLR4-MyD88 binding | O00206+Q99836 | HeLa CL3-4 TLR4/MyD88 BLA complementation, FRET ratio | AID 861 | 200,000 compounds, 0.18% hits | inhibition, % at 8.4 µM; in the data active = inhibition above about 25%
MC4R antagonist – antagonists of human melanocortin 4 receptor (MC4R). P32245. MC4R-expressing cells, MTII-stimulated cAMP, LANCE TR-FRET. inhibition, % at 6.5 µM. 360,000 compounds, 0.48% hits. AID 540295;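 active = inhibition above its plate's cutoff, the mean of tested wells on that plate plus 3 SD, cut at about 29% in these data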
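System: U2OS-MC4R stable cell line; Technique: Eu-cAMP/anti-cAMP TR-FRET, emission 671 nm; Repeats: single well per compound; Also added: Melanotan II; Dosing: one concentration, 6.5 µM nominal; Schedule: 30-min compound, 1-h challenge, 1-h detection, room temperature.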
beta cell repl – induces beta-cell replication in MIN6 cells | MIN6 cells proliferation, ATPlite luminescence, 48 h; cells starved in 0.2% serum; 100% = growth in 10% serum | proliferation, % at 10 µM | 330,000 compounds, 0.29% hits;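 active = compounds whose signal lies at least 3.5 SD above the mean of all wells on their plate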
MC4R barr conf – human MC4R beta-arrestin agonism confirmation. shares compounds with MC4R ag barr. U2OS MC4R beta-arrestin recruitment, luminescence; scaled DMSO 0%, Melanotan II 100%. activation, % at 8.9 µM. 2,400 compounds, 31% hits;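 active = mean activation across replicates above the hit cutoff set in the earlier primary screen, cut at about 8% in these data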
MOR-DOR barr ag – activates mu-delta opioid heterodimer, MC4R agonist counter-screen; shares compounds with MC4R ag barr; U2OS PathHunter beta-arrestin, beta-gal luminescence; percent of deltorphin B response, DMSO zero; activation, % at 9.2 µM; 2,400 compounds, 5.8% hits;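 active = mean activation across replicates exceeds the hit threshold derived in the earlier primary screen, cut at about 18% in these data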
Of the large screens only hits and unclear results are named; the others gave an inactive call (follow-up assays come after a bar, where shown). Hits are enriched below; roughly 2.1% of the tested compounds scored in any of these assays.

CCCNC(=O)C(Cc1ccc(Cl)cc1)NC(=O)c1ccc(-c2ccccc2)cc1 (configuration not stated)	MC4R ag barr 14.1 (no result: TLR4-MyD88 BLA) | MC4R barr conf inactive | MOR-DOR barr ag inactive
CC(C)(C)c1ccc(OCc2ccc(C(=O)N/N=C/c3ccc(O)c(O)c3)cc2)cc1	MC4R ag barr 25.3 | MC4R barr conf 9.8 | MOR-DOR barr ag inactive
O=C(CSc1nc(-c2ccccc2)cs1)NCCCN1CCCC1=O	none (no result: TLR4-MyD88 BLA)
CN(C)CCn1c2c(c(SCC(=O)Nc3ccc4c(c3)OCCO4)nc1=O)CCCC2	none (no result: TLR4-MyD88 BLA)
Cc1cc(F)cc(-c2cc(C(=O)NCc3cccc(Cl)c3)[nH]n2)c1	MC4R ag barr 13 (no result: TLR9-MyD88 block, TLR4-MyD88 BLA, beta cell repl) | MC4R barr conf inactive | MOR-DOR barr ag inactive
COC(=O)c1c(C)[nH]c(C(=O)CSc2ccc(Cl)cc2)c1C	MC4R ag barr 28.6 | MC4R barr conf 11.4 | MOR-DOR barr ag inactive
COc1ccc(CNC(=O)/C=C/c2ccc(OCCCF)cc2)cc1	none
Cc1ccc(Cn2cnc3c(cnn3-c3ccc(F)cc3)c2=O)cc1	none
O=C(CCc1nc2ccccc2c(=O)[nH]1)OCc1ccc(-c2ccccc2)cc1	MC4R ag barr 18.0 | MC4R barr conf inactive | MOR-DOR barr ag inactive
Cc1ccc(NC(=O)/C(C#N)=C/c2ccc(Sc3nc(C)cc(C)n3)o2)cc1	MC4R ag barr 23 | MC4R barr conf inactive | MOR-DOR barr ag 22
COc1ccc(OCc2nn3c(-c4cccc(OC)c4)nnc3s2)cc1	MC4R ag barr 11 | MC4R barr conf inactive | MOR-DOR barr ag inactive
CC(=O)Nc1cc(-c2cccc(NS(C)(=O)=O)c2)cn2c(-c3ccccc3)cnc12	MC4R ag barr 12 (no result: TLR9-MyD88 block, TLR4-MyD88 BLA, beta cell repl) | MC4R barr conf 20 | MOR-DOR barr ag inactive
COCCNC(=O)c1ccc(Cl)c(S(=O)(=O)Nc2cccc(C)c2C)c1	none (no result: TLR4-MyD88 BLA)
COc1ccc(OC)c(-c2nn(-c3ccccc3)cc2C(=O)NCC(c2cccs2)N2CCOCC2)c1 (configuration not stated)	none (no result: TLR4-MyD88 BLA)
O=C(Nc1ccc(Br)cc1)C(c1ccccc1)c1ccccc1	MC4R ag barr 11 | MC4R barr conf inactive | MOR-DOR barr ag inactive
C/C(=N\NC(=O)c1nnn(-c2nonc2N)c1CN(C)c1ccccc1)c1ccccc1O	none (no result: TLR4-MyD88 BLA)
COc1ccccc1CCNC(=O)C1CCN(c2nnc(C)c3c(C)n(-c4ccc(C)cc4)nc23)CC1	MC4R ag barr 10 (no result: TLR4-MyD88 BLA) | MC4R barr conf inactive | MOR-DOR barr ag inactive
CCCc1c(C(=O)N/N=C/c2c(OC)ccc3ccccc23)nnn1-c1nonc1N	MC4R ag barr 24.6 (no result: TLR4-MyD88 BLA) | MC4R barr conf 11.1 | MOR-DOR barr ag inactive
CCOc1ccc(C(=O)COC(=O)CNC(=O)C2CCCCC2)cc1	none (no result: TLR4-MyD88 BLA)
CN(Cc1ccc(Cl)c(Cl)c1)C(C(=O)NCc1ccccc1)c1ccc(C(F)(F)F)cc1 (configuration not stated)	none (no result: TLR9-MyD88 block, MC4R ag barr, TLR4-MyD88 BLA, MC4R antagonist, beta cell repl)
O=C(Nc1ccc(OC(F)F)cc1)c1ncc(Cl)c(Cl)c1Cl	none
Cc1cc(C)c(OCC(=O)OCC(=O)NCC2CCCCC2)c(C)c1	none (no result: TLR4-MyD88 BLA)
CCOc1ccc(-c2cc(NC(=O)Cn3ncc4c3-c3ccccc3OC4)on2)cc1OCC	MC4R ag barr 16.4 | MC4R barr conf inactive | MOR-DOR barr ag inactive
CC(C)(C)c1cc(-c2ccco2)c(C#N)c(SCC#N)n1	MC4R ag barr 19 | MC4R barr conf inactive | MOR-DOR barr ag inactive
CCc1ccc(-n2nc3ccc(NC(=O)c4ccc5c(c4)OCO5)cc3n2)cc1	MC4R ag barr 11 | MC4R barr conf inactive | MOR-DOR barr ag inactive
O=C(C1CCCC1)N1CCN(S(=O)(=O)c2cccc(Cl)c2Cl)CC1	none (no result: TLR4-MyD88 BLA)
O=C1NC[C@@H](CCCCN2C[C@H](Cc3ccc(O)cc3)N(CCC3CCCCC3)C(=O)C2=O)N(CCC2CCCCC2)C1=O	none (no result: TLR9-MyD88 block, MC4R ag barr, TLR4-MyD88 BLA, MC4R antagonist, beta cell repl)
COC(=O)c1c(NC(=O)C(C)(C)C)sc2c1CCN(Cc1ccccc1)C2	MC4R ag barr 11 (no result: TLR4-MyD88 BLA) | MC4R barr conf inactive | MOR-DOR barr ag inactive
CCC1CCCCN1S(=O)(=O)c1ccc(NC(=O)c2ccncc2)cc1 (configuration not stated)	none (no result: TLR4-MyD88 BLA)
COc1ccc(OC)c(NC(=O)COC(=O)c2cc3c(s2)CCC3)c1	MC4R ag barr 20.4 | MC4R barr conf inactive | MOR-DOR barr ag inactive
COc1ccc(NC(=O)CN(C)CC(=O)Nc2ccc(Cl)c(S(=O)(=O)N(C)C)c2)cc1	none
CC1(Oc2ccc(Cl)cc2)CCN(Cc2ccc(-c3ccccn3)cc2)C1 (configuration not stated)	MC4R ag barr 13 (no result: TLR9-MyD88 block, TLR4-MyD88 BLA, beta cell repl) | MC4R barr conf inactive | MOR-DOR barr ag inactive
O=C(NN=Cc1ccc2c(c1)CCC2)c1cccc([N+](=O)[O-])c1	MC4R ag barr 22 (no result: TLR4-MyD88 BLA, beta cell repl) | MC4R barr conf 13 | MOR-DOR barr ag inactive
COc1cccc(C(=O)Nc2nnc(-c3cccs3)s2)c1	MC4R ag barr 15 | MC4R barr conf inactive | MOR-DOR barr ag inactive
O=C(Nc1nc(-c2ccc(F)c(F)c2)cs1)c1ccc(OCC2CCCO2)cc1 (configuration not stated)	MC4R ag barr 16.9 | MC4R barr conf inactive | MOR-DOR barr ag 28.0
Cc1cc(NC(=O)c2ccc(C)c([N+](=O)[O-])c2)no1	none
COc1ccc(Nc2oc(-c3ccc(Cl)cc3)nc2C#N)cc1	MC4R ag barr 18 | MC4R barr conf inactive | MOR-DOR barr ag inactive
CCn1c(COc2ccc3c(c2)OCO3)nnc1SCC(=O)c1ccc(Cl)cc1	MC4R ag barr 9.9 | MC4R barr conf inactive | MOR-DOR barr ag inactive
COC(=O)C1=C(C)N(Cc2ccccc2)C(=NCC(C)C)N[C@H]1c1cccc(C(F)(F)F)c1	MC4R ag barr 15.7 (no result: TLR4-MyD88 BLA) | MC4R barr conf 17.5 | MOR-DOR barr ag 23.2
S=c1[nH]c(-c2ccc(Br)cc2)cn1CCc1ccccc1	MC4R ag barr 19.0 | MC4R barr conf inactive | MOR-DOR barr ag inactive
O=c1[nH]c(SCCOc2cccc3ccccc23)nc2ccccc12	MC4R ag barr 10.4 | MC4R barr conf inactive | MOR-DOR barr ag inactive
COc1ccc(Sc2nnc(-c3ccccc3)cc2C#N)cc1	none
COc1ccc(OC)c(C(C(=O)NC2CCCCC2)N(Cc2ccco2)C(=O)c2ccccn2)c1 (configuration not stated)	none (no result: TLR4-MyD88 BLA)
COc1ccc2c(c1)CCc1c(C(=O)Nc3ccc(OC)c(OC)c3)noc1-2	MC4R ag barr 20 | MC4R barr conf inactive | MOR-DOR barr ag inactive
O=C(CSc1ccccc1)Nc1nnc(COc2ccc(Cl)cc2)s1	MC4R ag barr 18 | MC4R barr conf inactive | MOR-DOR barr ag inactive

Compound activity from PubChem.
